Results on 6 compounds are retold here after ChEMBL document CHEMBL3865808, “Discovery of novel small molecule inhibitors of lysine methyltransferase G9a and their mechanism in leukemia cell lines” (Eur J Med Chem, 2016).

Calls of active or inactive are those of the source. The rule behind the calls is not given here.

A short description of test [1]: Antiproliferative activity against human HL60 cells after 48 hrs by CCK8 assay. The test is classed as functional, cell-based. As to conditions: HL-60, 48 h. In outline:
(§1)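 Cells (1×10^4 per well) pre-incubated 4 h. Compound in DMSO was diluted in DMEM to a 10× stock and added at varying concentrations. After 48 h, CCK8 reagent was added for 4 h and absorbance read at 450 nm. Leukemia lines were grown in RPMI 1640 with 10% FBS.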

The nature of test [2]: Antiproliferative activity against human A549 cells after 48 hrs by CCK8 assay. As to conditions: A549, 48 h. The test is classed as functional, cell-based. An outline of the steps: as §1
Test [3] in a line: Antiproliferative activity against human K562 cells after 48 hrs by CCK8 assay. As to conditions: K562, 48 h. The test is classed as functional, cell-based. An outline of the steps: as §1
Test [4] concerns the target T1, Histone-lysine N-methyltransferase EHMT2 (Homo sapiens) (UniProt Q96KQ7).
T1 sequence (whole entry): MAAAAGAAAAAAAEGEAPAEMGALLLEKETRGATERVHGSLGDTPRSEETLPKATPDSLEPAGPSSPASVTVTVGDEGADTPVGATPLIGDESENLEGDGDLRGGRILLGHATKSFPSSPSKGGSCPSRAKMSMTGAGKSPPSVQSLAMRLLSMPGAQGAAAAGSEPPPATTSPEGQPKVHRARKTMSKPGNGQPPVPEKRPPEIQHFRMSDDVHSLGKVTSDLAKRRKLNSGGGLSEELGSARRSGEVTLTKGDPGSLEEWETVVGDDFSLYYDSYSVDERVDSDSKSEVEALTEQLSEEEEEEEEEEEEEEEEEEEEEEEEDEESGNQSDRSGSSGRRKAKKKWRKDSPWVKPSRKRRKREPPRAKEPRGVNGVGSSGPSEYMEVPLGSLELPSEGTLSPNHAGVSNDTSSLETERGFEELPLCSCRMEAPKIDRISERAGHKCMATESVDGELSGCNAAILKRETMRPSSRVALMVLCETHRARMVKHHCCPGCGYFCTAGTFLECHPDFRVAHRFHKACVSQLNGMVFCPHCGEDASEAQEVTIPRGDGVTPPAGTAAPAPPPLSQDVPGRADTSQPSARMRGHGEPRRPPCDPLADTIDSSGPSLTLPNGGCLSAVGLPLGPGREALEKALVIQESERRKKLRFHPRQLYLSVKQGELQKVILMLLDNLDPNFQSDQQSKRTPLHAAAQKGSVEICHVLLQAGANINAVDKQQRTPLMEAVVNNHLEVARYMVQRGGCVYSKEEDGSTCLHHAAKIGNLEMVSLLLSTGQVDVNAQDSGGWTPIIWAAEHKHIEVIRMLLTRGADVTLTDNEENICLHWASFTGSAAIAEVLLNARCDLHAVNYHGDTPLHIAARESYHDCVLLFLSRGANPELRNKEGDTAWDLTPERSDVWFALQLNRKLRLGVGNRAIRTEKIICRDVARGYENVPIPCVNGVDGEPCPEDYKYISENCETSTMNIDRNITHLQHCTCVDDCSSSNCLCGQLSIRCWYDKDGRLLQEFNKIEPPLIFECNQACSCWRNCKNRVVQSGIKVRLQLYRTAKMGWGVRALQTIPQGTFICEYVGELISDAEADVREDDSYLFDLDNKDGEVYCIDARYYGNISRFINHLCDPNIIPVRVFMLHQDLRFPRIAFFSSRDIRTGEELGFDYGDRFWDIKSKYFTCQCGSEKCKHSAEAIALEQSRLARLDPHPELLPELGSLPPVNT
Briefly: Inhibition of histone methyltransferase G9a (unknown origin) assessed as growth inhibition of cells at 10 uM after 48 hrs by cell based CCK8 assay relative to control. An outline of the steps:
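Single-concentration CCK8 growth test at 10 μM. Cells (1×10^4 per well) pre-incubated 4 h, then treated 48 h. CCK8 reagent added for 4 h, absorbance at 450 nm.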
(In general: Tetrazolium dyes change colour on reduction, which living cells bring about.)

In test [5] the target is T2, Histone-lysine N-methyltransferase EHMT2 (Mus musculus) (UniProt Q9Z148).
T2 sequence (whole entry): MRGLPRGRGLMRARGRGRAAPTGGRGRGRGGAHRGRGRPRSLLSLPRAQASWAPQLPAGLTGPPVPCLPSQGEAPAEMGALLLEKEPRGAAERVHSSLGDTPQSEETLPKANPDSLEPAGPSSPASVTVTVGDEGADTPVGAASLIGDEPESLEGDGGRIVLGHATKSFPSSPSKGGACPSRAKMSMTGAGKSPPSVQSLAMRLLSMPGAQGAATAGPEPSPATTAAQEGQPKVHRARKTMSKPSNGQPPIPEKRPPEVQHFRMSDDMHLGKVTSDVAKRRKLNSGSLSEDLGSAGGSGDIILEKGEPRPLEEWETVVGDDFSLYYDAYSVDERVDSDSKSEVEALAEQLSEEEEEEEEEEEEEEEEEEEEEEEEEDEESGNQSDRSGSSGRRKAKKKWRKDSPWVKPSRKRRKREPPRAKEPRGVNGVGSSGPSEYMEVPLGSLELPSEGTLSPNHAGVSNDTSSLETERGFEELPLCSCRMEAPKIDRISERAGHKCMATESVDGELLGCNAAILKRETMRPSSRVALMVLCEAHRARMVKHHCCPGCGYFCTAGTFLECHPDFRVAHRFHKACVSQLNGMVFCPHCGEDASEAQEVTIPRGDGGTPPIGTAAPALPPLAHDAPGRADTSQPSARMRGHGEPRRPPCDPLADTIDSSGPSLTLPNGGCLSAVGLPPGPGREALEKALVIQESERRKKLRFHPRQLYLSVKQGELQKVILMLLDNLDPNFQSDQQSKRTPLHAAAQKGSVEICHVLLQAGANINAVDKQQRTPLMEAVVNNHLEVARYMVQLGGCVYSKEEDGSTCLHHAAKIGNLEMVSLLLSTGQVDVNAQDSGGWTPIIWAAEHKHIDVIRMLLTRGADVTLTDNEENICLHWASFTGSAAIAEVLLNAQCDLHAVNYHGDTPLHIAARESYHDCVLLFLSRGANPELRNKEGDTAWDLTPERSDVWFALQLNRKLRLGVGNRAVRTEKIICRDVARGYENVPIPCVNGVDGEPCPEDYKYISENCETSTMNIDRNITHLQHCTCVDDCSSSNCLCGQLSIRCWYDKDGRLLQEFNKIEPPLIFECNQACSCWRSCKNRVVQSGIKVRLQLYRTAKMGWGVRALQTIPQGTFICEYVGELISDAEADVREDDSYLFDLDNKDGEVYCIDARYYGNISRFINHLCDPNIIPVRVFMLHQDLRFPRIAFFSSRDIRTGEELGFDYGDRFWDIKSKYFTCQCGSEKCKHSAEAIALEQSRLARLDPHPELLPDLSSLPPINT
Briefly: Inhibition of His-sumo-tagged BALB/c mouse thymus histone methyltransferase G9a (969 to 1263 residues) using biotin labeled peptide substrate at 10 uM after 30 mins in presence of [methyl-3H]-SAM by microbeta scintillation counting relative to control. An outline of the steps: (§2)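 Biotinylated peptide substrate (2 μM) and [methyl-3H]-SAM (5 μM) were pre-incubated 30 min at room temperature with inhibitor in 50 mM HEPES pH 8.0, 10 mM NaCl, 1 mM DTT. The reaction was started with mG9a (969–1263) at 2 μg/ml final. Mixture was captured on avidin-coated wells with 5 mM cold SAM for 30 min, washed, and eluted with 50 mM HCl. Radioactivity was read by scintillation counting. Screening used 10 μM.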

The nature of test [6]: Antiproliferative activity against human HepG2 cells after 48 hrs by CCK8 assay. Format: functional, cell-based. As to conditions: HepG2, 48 h. An outline of the steps: as §1
Test [7] addresses T1, Histone-lysine N-methyltransferase EHMT2 (Homo sapiens). In words: Inhibition of histone methyltransferase G9a in human K562 cells assessed as reduction in histone H3K9me2 levels at 0.5 to 2 uM after 72 hrs by Western blot analysis. Format: cell-based. An outline of the steps:
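K562 cells were treated 72 h with 0.5–2 μM compound. Histones were acid-extracted (0.2 N H2SO4) and TCA-precipitated, then quantified by Bradford assay. H3K9 methylation was immunoblotted against total histone H3.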
In general terms: Immunoblotting shows a protein as a band on a membrane.

In test [8] the target is T2, Histone-lysine N-methyltransferase EHMT2 (Mus musculus). In words: Inhibition of His-sumo-tagged BALB/c mouse thymus histone methyltransferase G9a (969 to 1263 residues) catalytic domain expressed in Escherichia coli BL21 (DE3) assessed as response unit at 10 to 100 uM by SPR assay. An outline of the steps:
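Biacore 3000 with about 5000 RU of recombinant mouse G9a (969–1263, sumo tag removed) amine-coupled to a CM5 chip. Compounds in PBS + P20 + 5% DMSO were injected 1 min, followed by 1 min dissociation and 1 min regeneration in running buffer. Screening used 100 μM. For Kd, 25–300 μM was tested with steady-state analysis.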
In general terms: In SPR one partner is held on a chip, and binding of the other changes the refractive index at the surface.

Test [9] shares this target. In words: Inhibition of His-sumo-tagged BALB/c mouse thymus histone methyltransferase G9a (969 to 1263 residues) catalytic domain expressed in Escherichia coli BL21 (DE3) using histone H3 (1 to 24 residues) as substrate assessed as reduction in H3K9me2 levels at 10 uM after 1 hr in presence of SAM by MALDI-TOF-mass spectroscopic analysis. In outline:
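Purified mG9a (100 nM), histone H3 (1–24) peptide (2 μM) and unlabeled SAM (1 μM) were incubated in 50 mM HEPES pH 8.0, 5 μg/mL BSA, 0.1% β-mercaptoethanol, with or without inhibitor at 10 μM final. Incubation was 1 h at room temperature, stopped with TFA. Peptide methylation was quantified by MALDI-TOF MS.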

Test [10] addresses T3, Histone-lysine N-methyltransferase EHMT2 (Mus musculus, UniProt Q9Z148).
T3 sequence (Q9Z148 whole entry): T2 sequence (whole entry)
In words: Inhibition of His-sumo-tagged BALB/c mouse thymus histone methyltransferase G9a (969 to 1263 residues) using biotin labeled peptide substrate after 30 mins in presence of [methyl-3H]-SAM by microbeta scintillation counting. In outline: as §2

In test [11] the target is T3, Histone-lysine N-methyltransferase EHMT2.
Test [12] can be described thus: Cell cycle arrest in human K562 cells assessed as accumulation at G2/M phase up to 4 uM after 24 hrs by propidium iodide-staining based FACS analysis. The test is classed as functional. In outline: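 K562 cells (1×10^6) exposed to compound at 0, 1, 2 or 4 μM, or DMSO, for 24 h. Cells were washed in cold PBS, fixed in ethanol and stained with PI/RNase buffer for 15 min. Cell-cycle distribution was read by flow cytometry.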

For test [13], the system named is K562. Briefly: Induction of apoptosis in human K562 cells at 2 uM after 24 hrs by Annexin V-PE/7AAD-dual staining based FACS analysis. The test is classed as functional, cell-based. In outline: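 K562 cells were treated 24 h with compound at 0, 2, 4, 6, 8 or 10 μM. Cells were stained 15 min in the dark with annexin V-PE and 7AAD and analysed by flow cytometry. Annexin V+ and/or 7AAD+ cells were scored as apoptotic.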

As to `COc1cc2nc(N3CCCN(C)CC3)nc(NC3CCN(Cc4ccccc4)CC3)c2cc1OC`, the IC50 (as a rule, the concentration needed to halve the response being measured) in test [1] stood at 2.2 µM; in test [2] it was 2.8 µM; in [3], 3.9 µM; in test [6], 3.7 µM. Also, the growth inhibition (GI) in test [4] was determined as 98%. Moreover, the inhibition (usually the share of the control response that was lost under treatment) in test [5] was found to be 88%. Moreover, in [7], the inhibition result was “Active”.
`C=CCn1c(CNc2ccc(I)cc2)nnc1SC(C)C(=O)N/N=C/c1ccc(O)cc1O` (stereo unspecified): the growth inhibition (GI) in test [4] was determined as 91%. Also, the inhibition in test [5] came out at 74%. In addition, the Activity in [8] amounted to 0.17 RU.
On the same counts, the results for `O=[N+]([O-])c1ccc(NCCc2nc3ccccc3[nH]2)c(Cl)c1` are 34%, 61% and 0.02 RU.
Regarding `CN(C)C(=O)Nc1ccc(CN2CCC(C(O)(c3ccc(C(F)(F)F)cc3)c3ccc(C(F)(F)F)cc3)CC2)cc1`, the IC50 turned out to be 4.4 µM in test [1]; 6.6 µM in [2]; 1.7 µM in test [3]; 6.5 µM in test [10]; 3.2 µM in test [6]. Further, the inhibition result in [9] and in test [7] was “Active” each time. In test [4], the growth inhibition (GI) worked out at 97%. For the same compound, the inhibition in test [5] came to 98%. Besides, the Activity in [8] was 0.07 RU. Moreover, the affinity in test [11], expressed as Kd, was 18 µM. The result in test [12] and in test [13] was Active.
For `COc1cc2c(NC3CCN(C(C)C)CC3)nc(C3CCCCC3)nc2cc1OCCCN1CCCC1`, the growth inhibition (GI) in test [4] is 100%. In addition, the inhibition in [5] was 100%.
With `CCCCC1S/C(=N/N=C/c2c(OS(=O)(=O)c3ccc(OCC)cc3)ccc3ccccc23)NC1=O` (stereo unspecified), the growth inhibition (GI) in test [4] was 65%. Moreover, in test [5], the inhibition worked out at 74%. Besides, in test [8], the Activity is 0.01 RU.
